Assay outcomes: PubChem BioAssay, The Scripps Research Institute Molecular Screening Center
A selection: hits, their analogues and other compounds. The true share with any hit is near 2.8%.
PAFAH1B2 FP inh = PAFAH1B2 enzyme inhibitors, primary screen, biochemical, fluorescence polarization, human; recombinant PAFAH1B2, FP-rhodamine activity probe; AID 492953, 2010; inhibition, % at 3.39 µM; Platelet-activating factor acetylhydrolase IB subunit alpha2 (Homo sapiens), P68402; 1.2% of 340,000 active;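 active = inhibition above the mean of all tested compounds plus 3 SD, cut at about 24% in these data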;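 note: 0% = enzyme with DMSO and 100% = wells lacking PAFAH1B2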
Target sequence (P68402 whole entry, looked up): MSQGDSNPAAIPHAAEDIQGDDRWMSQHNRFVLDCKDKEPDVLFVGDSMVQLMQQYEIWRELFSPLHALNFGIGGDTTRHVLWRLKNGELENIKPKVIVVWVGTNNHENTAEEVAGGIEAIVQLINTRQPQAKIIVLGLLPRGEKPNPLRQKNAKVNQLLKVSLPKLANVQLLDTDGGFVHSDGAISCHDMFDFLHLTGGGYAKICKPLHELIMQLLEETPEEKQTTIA
PAFAH2 inh = PAFAH2 enzyme inhibitors, primary screen, biochemical, fluorescence polarization, human | AID 492956, 2010 | recombinant PAFAH2, FP-rhodamine activity probe | Platelet-activating factor acetylhydrolase 2, cytoplasmic (Homo sapiens), Q99487 | 0.99% of 340,000 active | inhibition, % at 3.39 µM;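 active = inhibition above the mean over all tested compounds plus 3 SD, cut at about 30% in these data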;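 note: inhibitors block probe labeling of enzyme so polarization drops; 0% = enzyme with DMSO and 100% = wells lacking PAFAH2 protein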
ARFGAP1 inh = inhibitors of rat ARFGAP1 GAP activity, primary screen, biochemical, fluorescence polarization, GDP tracer | ADP-ribosylation factor GTPase-activating protein 1 (Rattus norvegicus), Q62848 | Arfgap1-stimulated ARF1 GTP hydrolysis, GDP FP detection | 0.26% of 360,000 active | inhibition, % at 16.5 µM | AID 651572, 2012;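 active = inhibition above a per-plate limit, mean inhibition of low control wells plus 3 SD, cut at about 25% in these data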;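 note: 0% = DMSO wells with enzyme and 100% = wells lacking Arfgap1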
Target sequence (Q62848 1-136 limits assumed): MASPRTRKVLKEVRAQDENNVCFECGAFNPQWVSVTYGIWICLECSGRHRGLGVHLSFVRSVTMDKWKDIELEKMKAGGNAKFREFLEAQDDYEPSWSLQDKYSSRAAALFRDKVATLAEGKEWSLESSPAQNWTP
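system = rat Arfgap1 catalytic domain, aa 1-136 | technique = FP, GDP Alexa 633 tracer displaced from anti-GDP antibody, 620/688 nm | compound = one concentration, 16.5 µM, DMSO 1.26% | medium = HEPES-based buffer, pH 7.5 | timing = compound-enzyme preincubation 20 min, reaction 120 min, detection 60 min, 25 °C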
PAFAH1B3 inh = PAFAH1B3 enzyme inhibitors, primary screen, biochemical, fluorescence polarization, human | recombinant PAFAH1B3, FP-rhodamine probe | inhibition, % at 3.39 µM | 0.28% of 340,000 active;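 active = inhibition above the screen-wide average of all tested compounds plus 3 SD, cut at about 25% in these data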;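 note: 0% = enzyme with DMSO only and 100% = wells lacking PAFAH1B3 protein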
Target sequence (Q15102 whole entry, looked up): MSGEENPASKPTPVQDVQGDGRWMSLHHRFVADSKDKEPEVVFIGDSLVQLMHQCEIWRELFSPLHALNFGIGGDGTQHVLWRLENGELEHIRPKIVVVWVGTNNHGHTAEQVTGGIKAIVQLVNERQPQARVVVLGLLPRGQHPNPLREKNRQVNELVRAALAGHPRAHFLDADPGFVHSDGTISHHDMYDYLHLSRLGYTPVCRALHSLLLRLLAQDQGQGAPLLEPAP
ASAP1 GAP inh = inhibitors of human ASAP1 ArfGAP activity, primary screen, biochemical, fluorescence polarization; inhibition, % at 16.5 µM; ASAP1-stimulated ARF1 GTP hydrolysis, GDP FP detection; AID 624377, 2012; Arf-GAP with SH3 domain, ANK repeat and PH domain-containing protein 1 (Homo sapiens), …; 0.19% of 360,000 active; in the data active = inhibition above about 25%;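 note: 0% = vehicle with enzyme and substrate and 100% = no enzyme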
pPAFAH FP inh = pPAFAH enzyme inhibitors, primary screen, biochemical, fluorescence polarization, human; inhibition, % at 3.39 µM; 1.5% of 330,000 active; recombinant pPAFAH, FP-rhodamine probe fluorescence polarization;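 active = inhibition above the mean inhibition across the screen plus 3 SD, cut at about 25% in these data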;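 note: inhibitors block binding of the rhodamine activity-based probe so polarization drops; 0% = enzyme with DMSO and 100% = wells lacking pPAFAH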
pPAFAH FP conf = pPAFAH (PLA2G7) enzyme inhibitors, confirmation, biochemical, fluorescence polarization, human; shares compounds with pPAFAH FP inh; AID 463230, 2010; 72% of 2,300 active; recombinant pPAFAH, FP-Rh probe fluorescence polarization; inhibition, % at 3.39 µM;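 active = mean inhibition of the triplicate above the hit cutoff set for the earlier primary screen, cut at about 25% in these data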;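 note: 0% = enzyme with DMSO and 100% = wells lacking pPAFAH enzyme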
Active calls of the source: *; . = not tested or not shown; ! = not confirmed by another sample.

SMILES	PAFAH1B2 FP inh	PAFAH2 inh	ARFGAP1 inh	PAFAH1B3 inh	ASAP1 GAP inh	pPAFAH FP inh	pPAFAH FP conf
O=C(O)CCN1C(=O)/C(=C\c2cccc(Oc3ccccc3)c2)SC1=S	28*	12	-17	9	-23	36*	17
CCOC(=O)c1cc(C#N)c(SCC(=O)OC)[nH]c1=O	3	-6	11	5	5	35*	1
Cc1cc(-c2ccccc2)n(-c2ccc(C(=O)N3CCN(c4ncccn4)CC3)cc2)n1	-2	-3	4	8	6	36*	22
Cc1ccc(-n2c(O)c(C=Nc3ccc4c(c3)OCO4)c3ccccc3c2=O)cc1C	0	-5	5	1	4	0	.
Cc1cc(C(=O)CCl)c(C)n1CCc1ccccc1	.	.	-4	.	-1	54*	4
S=C(Nc1ccc(Br)cc1Cl)NN1CCOCC1	6	-2	11	6	15	8	.
O=C(Cn1cnc2ccc(Cl)cc2c1=O)NC1CCS(=O)(=O)C1 (centres undefined)	-3	-10	4	-1	15	.	.
O=C(NCc1ccco1)c1cccc2c1C(=O)c1ccc(/C=C/c3ccccc3)cc1S2(=O)=O	3	4	-6	1	-3	39*	32*
CCOC(=O)N1CCN(S(=O)(=O)c2ccc(C(=O)NNc3nc4ccc(Cl)cc4s3)cc2)CC1	0	10	.	1	.	38*	39*
CC(=O)OCCNc1cc(N2CCN(C)CC2)c2noc3c2c1C(=O)c1ccccc1-3	6	11	-10	3	-10	.	.
O=C(O)CCc1ccc(-c2ccc(Cl)cc2)n1Cc1ccco1	13	15	-9	1	-4	35*	16
CCSc1ccc2c(c1)N(CCCN1CCN(C)CC1)c1ccccc1S2	0	21	-5	15	0	37*	42*
COc1ccccc1NC(=O)COC(=O)c1ccc2c(c1)OCCO2	2	6	13	-2	11	3	.
CC(C)(C)[C@H]1COC(=O)CCCC/C=C\C[C@H](CC(=O)N(CCO)Cc2ccccc2)C(=O)N1	6	8	-5	7	-2	-8	.
O=C(c1ccccc1)c1ccc2nc(-c3ccco3)c(-c3ccco3)nc2c1	6	31*	-8	32*	-2	58*	43*
O=C1C2C3C=CC(C4CC34)C2C(=O)N1/N=C/c1ccc(-c2ccc(F)cc2[N+](=O)[O-])o1 (centres undefined)	2	2	-2	9	5	2	.
Cc1ccc(CNC(=O)c2ccc3c(=O)[nH]c4c(C(=O)NCC5CCCO5)sc(=S)n4c3c2)cc1 (centres undefined)	30*	31*	4	34*	10	38*	75*
CN(C)C1(CNC(=O)c2cccc(S(=O)(=O)Nc3ccc(Br)cc3)c2)CCCCC1	4	-3	-5	-2	-5	43*	42*
Cc1nn(C(=O)c2ccco2)c(C)c1Sc1ccc(Cl)cc1	4	5	-6	1	-12	-1	.
C/C(=N\NC(=O)c1nc2ccccn2c1C)c1cc2ccccc2o1	4	6	0	5	-5	-1	.
Cc1cccc(C)c1NC(=O)C(c1ccc(C#N)cc1)n1c(=O)c(-c2cc3ccccc3[nH]2)nc2ccccc21 (centres undefined)	.	.	1	.	18	.	.
CN(C(=O)COC(=O)/C=C/c1ccccc1[N+](=O)[O-])c1ccccc1	0	17	1	8	-8	6	.
O=[N+]([O-])c1cc(C(F)(F)F)cc([N+](=O)[O-])c1NN=C1CCCCC1	10	7	9	6	-3	35*	3
COC(=O)c1[nH]c2cc(OC)ccc2c1NC(=O)CCN1CCCCC1	1	1	1	-2	5	39*	9
O=C(N/N=C/c1cc(Br)cc([N+](=O)[O-])c1O)c1ccc(NC(=O)c2ccc(F)cc2)cc1	8	13	-9	12	4	38*	55*
SMILES	PAFAH1B2 FP inh	PAFAH2 inh	ARFGAP1 inh	PAFAH1B3 inh	ASAP1 GAP inh	pPAFAH FP inh	pPAFAH FP conf
CCOC(=O)N1CCC(NC(=O)CC2C(=O)NCCN2Cc2ccccc2F)CC1 (centres undefined)	2	4	4	9	12	49*	6
COc1cc(/C=C/C(=O)OCC(=O)Nc2ccc(S(N)(=O)=O)cc2)ccc1O	-1	-3	22	3	2	4	.
COc1ccc(/C=N/Nc2nc(-c3cccnc3)nc3ccccc23)cc1OC	2	5	8	5	12	5	.
N=C1c2c(cc(=O)n3c2[nH]c2ccccc23)CN1CCN1CCOCC1	3	4	4	-2	11	36*	23
N=C1/C(=C\c2ccc(OC(=O)c3ccccc3Cl)cc2)C(=O)N=C2SC(N3CCOCC3)=NN12	5	8	-5	16	-3	36*	33*
CC(=O)c1ccc(NC(=O)/C(=C\c2ccc(F)cc2)NC(=O)c2ccco2)cc1	5	-12	0	0	7	2	.
COc1ccc(N2C(=O)C(C)(C)C2c2c(O)ccc3ccccc23)cc1 (centres undefined)	7	9	14	3	7	-1	.
O=C(NCCc1ccccc1)c1ccc2nc(-c3ccco3)c(-c3ccco3)nc2c1	5	8	.	21	.	60*	37*
CCOC(=O)C1(C)CCN1C(=O)c1cccnc1Oc1ccccc1 (centres undefined)	.	.	2	.	-4	.	.
CCOc1cc(CNCCO)cc(Br)c1OCc1ccc(Cl)cc1Cl	4	-3	7	0	0	42*	30*
Cc1cc(=O)oc2c3c(cc(OCC(=O)NCC(=O)N[C@H](C(=O)O)C(C)C)c12)OC(C)(C)CC3	3	14	-5	11	9	13	.
N=C1/C(=C\c2ccc(-c3cc(Cl)cc(Cl)c3)o2)C(=O)N=C2SC=C(c3ccccc3)N12	-5	-12	1	-6	9	12	.
Cc1ccc(S(=O)(=O)N[C@H](C(=O)N2CCC(C(=O)N[C@H](C(=O)O)c3ccccc3)CC2)C(C)C)cc1	1	3	8	7	-6	4	.
CC(OC(=O)c1ccccn1)C(=O)Nc1ccc2c(c1)OCCO2 (centres undefined)	0	-4	13	2	-10	48*	4
C=Cc1c(C)c2cc3[nH]c(cc4nc(cc5nc(cc1[nH]2)C(C)=C5CCC(=O)O)C(CCC(=O)O)=C4C)c(C)c3C=C	0	60*!	-78	40*!	-70	97*	51*
CCOc1ccccc1NC(=O)COC(=O)c1cc(C)oc1C	1	3	11	9	9	1	.
O=c1[nH]c(NNC(=S)NC2CCCCC2)nc2c1C1(CCCC1)Cc1ccccc1-2	15	-15	-7	13	6	-9	.
